Consider 25 compounds from ChEMBL document CHEMBL4364260, “Discovery of Ziresovir as a Potent, Selective, and Orally Bioavailable Respiratory Syncytial Virus Fusion Protein Inhibitor” (J Med Chem, 2019).

In general, EC50 refers to the concentration at which the effect is half-maximal. The term CC50 denotes the concentration giving 50% cytotoxicity. One may read the bioavailability as dose-corrected exposure relative to a reference, in per cent. Read a low bioavailability as little systemic uptake. What is called AUC(0-t) is the area under the concentration-time curve up to a stated or last time point. Usually half-life stands for how long it takes for the measured level to halve. A high value points to slow decline.

Data set [1] can be described thus: Antiviral activity against Human respiratory syncytial virus A strain Long infected in human Hep2 cells assessed as reduction in virus induced cytopathic effect in presence of 10% FBS after 5 days by CCK-8 assay. The format is functional, cell-based. Particulars: HEp-2, 120 h. A digest of the protocol: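 HEp-2 cells seeded at 6000/well and infected the next day at MOI 0.02, a dose that gives about 90% CPE by day 5. Serial compound dilutions were present throughout, in standard medium with 10% FBS. Viability was read by CCK-8 at day 5, and EC50 is the concentration that cuts CPE by 50%.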
In general terms: Protection from cytopathic effect is a common read-out in antiviral testing.

Data set [2] in a line: Cytotoxicity against human Hep2 cells assessed as reduction in cell viability after 5 days by CCK-8 assay. The format is cell-based. As to conditions: HEp-2 cells. A digest of the protocol:
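Uninfected HEp-2 cells (6000/well) were incubated 5 days with serially diluted compound. Viability was read by CCK-8, and CC50 is the concentration toxic to 50% of cells.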
In general terms: Tetrazolium assays rely on reduction of a dye to a coloured formazan, in cell work by metabolically active cells.

Data set [3] can be described thus: Therapeutic index, ratio of CC50 of human Hep2 cells to EC50 for antiviral activity against human respiratory syncytial virus long strain infected in human Hep2 cells after 5 days by CCK-8 assay. The format is toxicity, cell-based. As to conditions: HEp-2 cells, read-out: Ratio CC50/EC50. The method, boiled down: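 TI is CC50 over EC50. CC50 comes from uninfected HEp-2 cells; EC50 from 50% reduction of RSV Long CPE in HEp-2 cells (MOI 0.02, 5 days). Both were read by CCK-8 viability.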

Data set [4] is described as follows: Plasma clearance in Wistar-Han rat at 2 mg/kg, iv or 10 mg/kg, po administered as single dose via gavage and measured up to 24 hrs by LC/MS/MS analysis. The format is ADME, organism-based. The method, boiled down:
(§1)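 Male Wistar-Han rats, single dose, 2 mg/kg iv and 10 mg/kg po, run by standard procedures.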

A short description of data set [5]: Oral bioavailability in Wistar-Han rat at 10 mg/kg administered as single dose via gavage and measured up to 24 hrs by LC/MS/MS analysis. In kind it is ADME, organism-based. Particulars: in vivo. A digest of the protocol: as §1
Data set [6] can be described thus: AUC (0 to 24 hrs) in Wistar-Han rat at 10 mg/kg, po administered as single dose via gavage and measured up to 24 hrs by LC/MS/MS analysis. Details: dose 10 mg/kg, time < 24 hr, route oral. The format is ADME, organism-based. As to conditions: in vivo. A digest of the protocol: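 Single-dose PK in male Wistar-Han rats at 2 mg/kg iv or 10 mg/kg po, as a solution in 5% DMSO, 40% PEG400 and 55% 0.9% sodium chloride.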

Data set [7] can be described thus: Volume of distribution at steady state in Wistar-Han rat at 2 mg/kg, iv or 10 mg/kg, po administered as single dose via gavage and measured up to 24 hrs by LC/MS/MS analysis. The format is ADME, organism-based. Particulars: in vivo, read-out: Vdss. A digest of the protocol:
as §1

The nature of data set [8]: Half-life in Wistar-Han rat at 2 mg/kg, iv administered as single dose and measured up to 24 hrs by LC/MS/MS analysis. The format is ADME, organism-based. As to conditions: in vivo. The method, boiled down: as §1

Consider `Cc1ccc2nc(N3CCS(=O)(=O)c4ccccc4C3)nc(NCC(C)(C)N)c2c1`, for which the EC50 in data set [1] is 16 nM. Moreover, in data set [2], the CC50 at 120 h stood at 20000 nM. Besides, the selectivity ratio at 120 h in data set [3] is 1250.
For `NC1(CNc2cc(N3CCS(=O)(=O)c4ccccc4C3)nc3ccc(CO)cc23)COC1`, in that order: 2 nM, above 100000 nM and above 50000.
Taken in the same sequence, the figures for `NC1(CNc2cc(N3CCS(=O)(=O)c4ccccc4C3)cc3ccccc23)COC1` were above 31600 nM, 71000 nM and below 2.
Taken in the same sequence, the figures for `Cc1ccc2c(c1)S(=O)(=O)CCN(c1cc(NCC3(N)COC3)c3cc(C)ccc3n1)C2` were 5 nM, 91000 nM and 18200.
Consider `NC1(CNc2nc(N3CCS(=O)(=O)c4ccccc4C3)nc3ccccc23)COC1`, for which, in data set [1], the EC50 was 20 nM. Further, the CC50 at 120 h in data set [2] is above 100000 nM. The selectivity ratio at 120 h in data set [3] was above 5000.
On to `Cc1ccc2nc(N3CCS(=O)(=O)c4cc(F)ccc4C3)cc(NCC3(N)COC3)c2c1`, for which the EC50 in data set [1] came out at 10 nM. In addition, the CC50 at 120 h in data set [2] was determined as 79000 nM. In addition, the selectivity ratio at 120 h in data set [3] came out at 7900.
Taken in the same sequence, the figures for `Cc1ccc2nc(N3CCS(=O)(=O)c4cc(Cl)ccc4C3)cc(NCC3(N)COC3)c2c1` were 27 nM, 15000 nM and 560.
For `Cc1cc2c(NCC3(N)COC3)cc(N3CCS(=O)(=O)c4ccccc4C3)nc2cc1F`, in that order: 21 nM, 64000 nM and 3050.
For `Cc1ccc2nc(N3CCS(=O)(=O)c4ccccc4C3)cc(NCC3(N)COC3)c2c1F`, in that order: 23 nM, 93000 nM and 4040.
Regarding `Cc1ccc2nc(N3CCS(=O)(=O)c4ccccc4C3)nc(NCC3(N)CCC3)c2c1`, the EC50 in data set [1] turned out to be 100 nM. Besides, the CC50 at 120 h in data set [2] turned out to be 21000 nM. For the same compound, the selectivity ratio at 120 h in data set [3] worked out at 210.
For `Cc1ccc2nc(N3CCS(=O)(=O)c4ccc(F)cc4C3)cc(NCC3(N)COC3)c2c1`, in that order: 72 nM, 93000 nM and 1290.
Consider `Cc1ccc2nc(N3CCS(=O)(=O)c4ccc(O)cc4C3)cc(NCC3(N)COC3)c2c1`, for which the concentration giving a half-maximal response (EC50) in data set [1] came to 0.8 nM. The CC50 at 120 h in data set [2] was above 100000 nM. In addition, the selectivity ratio at 120 h in data set [3] is above 125000.
For `COc1ccc2c(c1)CN(c1cc(NCC3(N)COC3)c3cc(C)ccc3n1)CCS2(=O)=O`, in that order: 3 nM, 90000 nM and 30000.
For `CC(C)(O)c1ccc2nc(N3CCS(=O)(=O)c4ccccc4C3)cc(NCC3(N)COC3)c2c1`, in that order: above 100000 nM, above 100000 nM and below 1.
Turning to `Cc1ccc2nc(N3CCS(=O)(=O)c4ccccc4C3)nc(NCC3(N)CC3)c2c1`, the EC50 in data set [1] is 4 nM. Further, the CC50 at 120 h in data set [2] was 13000 nM. The selectivity ratio at 120 h in data set [3] worked out at 3250.
For `COc1cccc2c1S(=O)(=O)CCN(c1cc(NCC3(N)COC3)c3cc(C)ccc3n1)C2`, in that order: 350 nM, above 100000 nM and above 286.
Taken in the same sequence, the figures for `Cc1cc2c(NCC3(N)COC3)cc(N3CCS(=O)(=O)c4ccccc4C3)nc2c(F)c1F` were 510 nM, 53000 nM and 104.
Taken in the same sequence, the figures for `Cc1ccc2c(c1)S(=O)(=O)CCN(c1cc(NCC3(N)COC3)c3ccccc3n1)C2` were 74 nM, 95000 nM and 1280.
Take `COc1ccc2c(c1)S(=O)(=O)CCN(c1cc(NCC3(N)COC3)c3ccccc3n1)C2`: the EC50 in data set [1] came out at 8 nM. Further, the CC50 at 120 h in data set [2] was above 100000 nM. Also, the selectivity ratio at 120 h in data set [3] is above 12500.
For `Cc1ccc2cc(N3CCS(=O)(=O)c4ccccc4C3)nc(NCC3(N)COC3)c2c1`, in that order: 220 nM, 81000 nM and 370.
Taken in the same sequence, the figures for `NC1(CNc2cc(N3CCS(=O)(=O)c4ccccc4C3)nc3ccc(Cl)cc23)COC1` were 34 nM, 87000 nM and 2560.
Taken in the same sequence, the figures for `NC1(CNc2cc(N3CCS(=O)(=O)c4ccccc4C3)nc3ccncc23)COC1` were 12 nM, 99000 nM and 8250.
In the case of `COc1ccc2c(c1)S(=O)(=O)CCN(c1cc(NCC3(N)COC3)c3cc(C)ccc3n1)C2`, the EC50 in data set [1] came to 1 nM. The CC50 at 120 h in data set [2] worked out at 92000 nM. In addition, in data set [3], the selectivity ratio at 120 h came out at 92000.
For `Cc1ccc2nc(N3CCS(=O)(=O)c4c(F)cccc4C3)cc(NCC3(N)COC3)c2c1`, in that order: 3 nM, 35000 nM and 11700.
Turning to `Cc1ccc2nc(N3CCS(=O)(=O)c4ccccc4C3)cc(NCC3(N)COC3)c2c1`, the EC50 in data set [1] is 2 nM. The compound further yielded a clearance in data set [4] of 51 mL/min/kg. The bioavailability in data set [5] was found to be 13%. Further, the AUC(0-t) at 24 h in data set [6] came out at 442 ng·h/mL. Also, in data set [7], the Vd is 4.1 L/kg. Also, the CC50 at 120 h in data set [2] was above 100000 nM. In data set [3], the selectivity ratio at 120 h is above 50000. The compound also showed a half-life in data set [8] of 1.7 h.
